In the library only some 2.5% were active in any assay of this set; here they are far more common.
GSTO1 counter: blocks human GSTO1 in RBBP9 counter-screen; AID 1974; 1.1% of 300,000 active; inhibition, % at 5.96 µM; recombinant GSTO1, activity-based probe fluorescence polarization; P78417;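 active = inhibition above the campaign mean inhibition plus 3 SD, cut at about 35% in these data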;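 note: 0% = GSTO1-1 with DMSO and 100% = wells lacking GSTO1-1 enzyme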
Target sequence (P78417 whole entry, looked up): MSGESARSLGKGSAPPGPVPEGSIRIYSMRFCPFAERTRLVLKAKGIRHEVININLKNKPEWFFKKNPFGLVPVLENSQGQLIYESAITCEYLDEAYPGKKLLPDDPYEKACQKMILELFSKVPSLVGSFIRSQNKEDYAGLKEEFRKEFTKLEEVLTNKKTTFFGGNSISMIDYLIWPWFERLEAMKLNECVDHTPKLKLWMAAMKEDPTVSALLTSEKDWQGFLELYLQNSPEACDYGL
PRMT1 FP inh: blocks human protein arginine methyltransferase 1; Q99873; recombinant PRMT1, activity-based probe fluorescence polarization; inhibition, % at 2.79 µM; 1.3% of 370,000 active; AID 652257;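 active = inhibition above about 21% made by adding two undisclosed values, limit read from the data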
Target sequence (Q99873 whole entry, looked up): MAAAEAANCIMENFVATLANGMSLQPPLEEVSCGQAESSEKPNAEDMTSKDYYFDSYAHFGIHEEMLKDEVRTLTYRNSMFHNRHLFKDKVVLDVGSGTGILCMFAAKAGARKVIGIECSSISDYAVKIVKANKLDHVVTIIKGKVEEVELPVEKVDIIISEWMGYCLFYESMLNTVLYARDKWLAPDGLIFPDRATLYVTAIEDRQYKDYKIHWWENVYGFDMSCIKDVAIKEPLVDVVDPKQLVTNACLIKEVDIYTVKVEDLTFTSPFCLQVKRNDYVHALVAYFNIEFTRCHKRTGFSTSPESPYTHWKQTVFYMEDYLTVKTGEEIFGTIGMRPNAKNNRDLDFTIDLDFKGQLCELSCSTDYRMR
TDP2 inh: TDP2 (human) inhibition, absorbance primary screen | recombinant TDP2, T5PNP hydrolysis, p-nitrophenol absorbance 415 nm | inhibition, % at 12.8 µM | 0.34% of 370,000 active | AID 720702;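 active = inhibition above the mean of all tested compounds plus 3 SD, set per campaign, cut at about 25% in these data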;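 note: 0% = DMSO with enzyme and 100% = buffer with substrate but no TDP2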
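test system = human TDP2 enzyme | input = TDP2 enzyme at 120 nM final | medium = 50 mM Tris-HCl pH 7.5 with Mg2+, KCl, DTT, BSA | also added = T5PNP substrate, 5 mM | times = 2 h at 37 °C | technique = epi absorbance | benchmarks = high control without enzyme, low control DMSO plus TDP2 | replication = each compound tested once, singlicate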
CTSL1 counter: counter-screen for PFM18AAP inhibitors: inhibitors of F. hepatica cathepsin L1 | inhibition, % at 5.96 µM | 0.49% of 300,000 active | AID 1906 | recombinant F. hepatica cathepsin L1, Z-Leu-Arg-MCA fluorescence;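 active = inhibition above the mean of all tested compounds plus 3 SD, set per screening campaign, cut at about 17% in these data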;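 note: 0% = plate median of test compound wells and 100% = 1 µM Z-Phe-Ala-diazomethylketone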
PAD4 FP inh: PAD4 (human) enzyme inhibition. Q9UM07. recombinant PAD4, RCA probe fluorescence polarization. inhibition, % at 6.36 µM. 0.41% of 330,000 active. AID 485272;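 active = percent inhibition above a cutoff equal to the mean of all tested compounds plus 3 SD, cut at about 15% in these data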;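 note: 0% = PAD4 with RCA probe and DMSO and 100% = probe without PAD4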
PRMT1 inh conf: PRMT1 (human) inhibition, FP confirmation | shares compounds with PRMT1 FP inh | recombinant His-PRMT1, activity-based probe fluorescence polarization | inhibition, % at 2.79 µM | 42% of 3,300 active | AID 687036;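 active = mean inhibition across replicates above the hit cutoff derived for the earlier primary screen, cut at about 22% in these data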
* hit, by the source's call; nt = not tested or not shown.

SMILES	GSTO1 counter	PRMT1 FP inh	TDP2 inh	CTSL1 counter	PAD4 FP inh	PRMT1 inh conf
CC(C)NC(=O)c1sc2nc(-c3cccs3)cc(-c3cccs3)c2c1N	-18	30*	-2	-2	-49	3
CCOC(=O)c1[nH]c(=S)n(-c2ccccc2)c1C(=O)OCC	nt	48*	-13	nt	nt	7
CCC(=O)NC1=C(NC(C)c2ccccc2)C(=O)c2ccccc2C1=O (centres undefined)	14	-1	11	1	-8	nt
COC(=O)C1CSC(C(=O)OC)N1C(=O)Nc1c(C)cccc1C (centres undefined)	0	0	0	-1	-2	nt
CCOc1ccc(C(=S)N2CCCC2)cc1	3	2	1	-2	2	nt
CN(CCCOC(=O)c1cc2ccccc2o1)C1CN(Cc2cn(Cc3ccccc3Cl)nn2)S(=O)(=O)C1 (centres undefined)	nt	-4	-9	nt	nt	nt
COc1ccc(/C=C/S(=O)(=O)NC2CCCC2)c(CNC(=O)OC(C)(C)C)c1	nt	2	5	nt	nt	nt
O=C1C(CSCc2ccccc2)NC(=S)N1c1ccccc1 (centres undefined)	7	27*	0	1	-3	68*
Cc1ccc(F)cc1C(=O)N(Cc1ccccn1)CC1CCCO1 (centres undefined)	nt	5	3	nt	nt	nt
CCOc1cc(/C=C2\SC(=S)N(C(C(=O)O)c3ccccc3)C2=O)ccc1O (centres undefined)	-171	25*	-1	2	-75	-3
CC(=O)Nc1ccc(SCC(=O)c2cc(C)ccc2C)cc1	4	29*	-1	3	9	25*
Cc1nnc(SCC2=C(C(=O)O)N3C(=O)C(NC(=O)C(C)n4nc(C(F)(F)F)cc4C)C3SC2)s1 (centres undefined)	1	28*	3	5	-3	10
Oc1ccc(CNc2ccccc2F)c2cccnc12	5	5	-3	-4	0	nt
O=C1CC(N2CCCCCC2)C(=O)N1c1ccc2c(c1)OCO2 (centres undefined)	6	69*	3	-1	-8	35*
C=CCN1C(=O)[C@H](CC(=O)NCC23CC4CC(CC(C4)C2)C3)[C@@]2(C(=O)OCC)CCCC=C12	nt	1	-9	nt	nt	nt
NC(=O)C1CCN(c2nc(-c3ccc4c(c3)OCCCO4)cs2)CC1	nt	-2	-7	nt	nt	nt
O=C(COC(=O)COc1ccccc1)Nc1ncc([N+](=O)[O-])s1	nt	40*	-5	nt	-5	15
CN(C)/C=C1\C=C2C(=O)c3ccccc3N2C1=O	9	111*	8	4	8	54*
Cc1cc(-c2n[nH]c(=S)n2N=Cc2c3ccccc3cc3ccccc23)n[nH]1	nt	42*	0	nt	nt	17
O=C1OC2(CCCCC2)OC(=O)C1=CNc1ccc2c(c1)OCO2	1	-1	-6	1	-3	nt
Cc1cc(C)nc(S/C=C/C(=O)c2ccccc2F)n1	12	25*	-5	5	-1	19
COC(=O)[C@]12C[C@H](CC(=O)N3CCSCC3)C(=O)N(Cc3ccco3)C1=C[C@H](C(C)C)O[C@@H]2C1CC1	nt	0	1	nt	nt	nt
Cc1cccc(NC(=O)C2CC(=O)n3cnnc3S2)c1 (centres undefined)	2	84*	4	5	1	60*
O=S1(=O)c2ccc(N3CCSCC3)cc2Oc2ccccc2CN1Cc1cn(Cc2cccc(C(F)(F)F)c2)nn1	nt	0	-2	nt	nt	nt
Cc1cc(Cl)c2oc(C(=O)N3CCOCC3)c(C)c2c1	nt	-1	-5	nt	nt	nt
SMILES	GSTO1 counter	PRMT1 FP inh	TDP2 inh	CTSL1 counter	PAD4 FP inh	PRMT1 inh conf
Cc1ccc(/C=N/n2c(-c3cccc(Cl)c3)n[nH]c2=S)o1	-10	26*	-2	-5	-4	13
COc1ccc(N2C(=O)CC(SCC(=O)O)C2=O)cc1 (centres undefined)	4	25*	-8	-1	0	11
CCN(CC)c1ccc2cc(-c3nc(-c4ccc(OC)cc4)cs3)c(=O)oc2c1	0	45*	-6	0	-10	78*
O=C(O)CCN1C(=O)/C(=C/c2ccc(-c3nc4ccccc4s3)o2)SC1=S	-5	69*	-6	1	0	23*
O=C1NC(=O)/C(=C\c2ccccc2OCc2ccccc2)S1	-8	4	4	11	-3	nt
CC1CC2=C(NC(=S)NC2c2cccc(F)c2)/C(=C/c2cccc(F)c2)C1 (centres undefined)	nt	14	-4	nt	nt	nt
C/C(=N\NC(=O)c1ccccc1O)c1cccc(NC(=O)c2ccccc2)c1	5	-2	1	3	-5	nt
CCOC(=O)CNC(=O)CSc1nnc(-c2ccccc2)n1CC	nt	-2	2	nt	nt	nt
O=C(NCc1ccccn1)C1Nc2ccc(OC(F)(F)F)cc2C2C=CCC12 (centres undefined)	2	34*	11	-1	-4	4
O=C(CNS(=O)(=O)c1ccc(Br)s1)N1CCN(c2ccccn2)CC1	nt	-1	7	nt	nt	nt
Cc1c(Cl)cnn1CC(=O)NC1C(=O)N2C(C(=O)O)=C(CSc3nnnn3C)CSC12 (centres undefined)	-5	62*	-8	-6	0	35*
O=[N+]([O-])c1ccc(O)c(C=Nc2ccc3c(c2)OCCO3)c1	0	2	10	1	-6	nt
O=C1c2ccccc2C(=O)c2c1cccc2-n1nnc2ccccc21	-3	3	0	-1	-1	nt
COc1cc(NC(=O)c2[nH]c(C)c(C(C)=O)c2C)c(OC)cc1Cl	nt	3	3	nt	nt	nt
Cc1[nH]n(-c2ccccc2)c(=O)c1/C=N/N1CCOCC1	-11	1	17	11	-13	nt
COc1ccc(S(=O)(=O)N(C)C[C@@H]2Oc3c(NC(=O)Nc4ccccc4)cccc3C(=O)N([C@@H](C)CO)C[C@H]2C)cc1	nt	-3	10	nt	nt	nt
COC(=O)c1ccc(Sc2ccc(C)cc2)c(N)c1	-2	0	-13	0	1	nt
Nc1ccc(N2CCCC2)c(S(=O)(=O)Nc2cccc(C(F)(F)F)c2)c1	nt	47*	-8	nt	-5	7
Clc1ccc2nc(-c3ccco3)c(Cc3ccsc3)n2c1	nt	47*	3	nt	nt	23*
CCN(CC)c1ccc2nc3ccc(N)cc3[n+](-c3ccccc3)c2c1	nt	26*	-11	nt	nt	13
Cc1ccc(N2C(=O)C3C4C=CC(CNC(=S)N5CCN(c6ccccc6)CC5)(O4)C3C2=O)cc1 (centres undefined)	2	43*	-7	-1	1	44*
O=C(O)c1ccc(-c2nc3ccccc3s2)o1	3	5	-2	3	-2	nt
COc1ccc(N2C(=O)CC(N3CCC(O)(c4cccc(C(F)(F)F)c4)CC3)C2=O)cc1 (centres undefined)	0	61*	11	6	2	-3
COc1ccc2c(c1)-c1ccccc1S(=O)(=O)N(C)C2	nt	30*	4	nt	0	-5
Nc1nc(-c2ccco2)c(-c2ccco2)s1	22	40*	3	-5	-3	4
Cc1cc(-c2n[nH]c(=S)n2/N=C/C(Cl)=C/c2ccccc2)n[nH]1	3	26*	6	-2	4	15
Cc1cc(S(=O)(=O)c2ccc([N+](=O)[O-])cn2)ccc1Br	8	11	-17	4	6	nt
CCOc1c(OC(C)=O)ccc(/C=C2\N=C(SCC)SC2=O)c1[N+](=O)[O-]	20	27*	-7	0	4	7
Cc1c(Nc2cc(Cl)c3nonc3c2[N+](=O)[O-])c(=O)n(-c2ccccc2)n1C	nt	59*	-3	nt	nt	58*

Screening data deposited in PubChem BioAssay by The Scripps Research Institute Molecular Screening Center.
